Test results from ChEMBL document CHEMBL4680189, “Immunosuppressive properties of amino acid and peptide derivatives of mycophenolic acid” (Eur J Med Chem, 2020).
Calls of active or inactive are those of the source. The rule behind the calls is not given here. Where a SMILES comes first, the peptide text is derived from it. [ ]: non-standard residue; d: D form. The star is where a group is joined. Mycophenolyl = COc1c(C)c2c(c(O)c1C/C=C(\C)CCC(=O)*)C(=O)OC2; Arg(NO2) = N=C(NCCC[C@H](N)C(=O)O)N[N+](=O)[O-]

Columns and labels:
[1] = Immunosuppression-mediated cytotoxicity against anti-CD3/anti-CD28-stimulated human PBMC cells assessed as reduction in cell viability incubated for 72 hrs by MTT assay; type: cell-based
Summary of the method: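 PBMC from buffy coats of healthy donors, isolated on a Ficoll gradient with erythrocyte lysis. Plated at 50×10^3 cells/well with anti-CD3/anti-CD28, serial compound dilutions, in triplicate. Incubated 72 h, 37 °C, 5% CO2. MTT added for 3 h, formazan dissolved in acidified isopropanol (0.4 N HCl), A570 read. Three donors averaged; IC50 from curve fit.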

[2] = Stability in human Jurkat T cells assessed as compound remaining at EC50 concentration after 3 days by HPLC-MS analysis; type: ADME, cell-based; conditions: time 3 day, read-out: Stabilty
Summary of the method: (§1)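 Compounds incubated at their EC50 concentrations with Jurkat cells for 5 days, sampled daily. Amount measured by HPLC-MS: C18 column at 40 °C, 0.4 mL/min, 0.1% HCOOH water to ACN/MeOH gradient, UV 254 nm, ESI-MS. Peak area on day 1 taken as 100%.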

[3] = Immunosuppression-mediated antiproliferative activity against anti-CD3/anti-CD28-stimulated human PBMC cells assessed as inhibition of cell growth incubated for 72 hrs by VPD450 staining based flow cytometry; type: functional
Summary of the method: (§2)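 Cells stained with VPD450 (2 μL of 1 mM dye per 10-30×10^6 cells in 1 mL PBS, 15 min, 37 °C), washed. PBMC: 50×10^3 cells/well with anti-CD3/anti-CD28, serial compound dilutions, 72 h. Jurkat: 50×10^3 cells/well, 48 h. 37 °C, 5% CO2, triplicate. Dye dilution by flow cytometry; EC50 from curve fit.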

Jurkat [4] = experiment: Immunosuppression-mediated antiproliferative activity against human Jurkat T cells assessed as inhibition of cell growth at 1 mg/ml incubated for 48 hrs by VPD450 staining based flow cytometry relative to control; type: functional; parameters: scale not given: the % may be the effect or the level left
Summary of the method: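 Jurkat cells stained with VPD450 (2 μL of 1 mM dye per 10-30×10^6 cells, 15 min, 37 °C) and plated at 50×10^3 cells/well. Compound added at the top concentration, 1 mg/mL (1 mg dissolved in 20 μL DMSO, made up to 1 mL with medium). 48 h at 37 °C, 5% CO2, in triplicate. Read by flow cytometry; […].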

[5] = Selectivity index, ratio of IC50 for cytotoxicity against human PBMC by MTT assay to EC50 for antiproliferative activity against human PBMC by VPD450 staining based flow cytometry
Summary of the method: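 Ratio of the MTT cytotoxicity IC50 (72 h, stimulated PBMC) to the VPD450 antiproliferative EC50 (72 h, stimulated PBMC), both from fitted concentration-response curves.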

Jurkat [6] = experiment: Immunosuppression-mediated cytotoxicity against human Jurkat T cells assessed as reduction in cell viability incubated for 48 hrs by MTT assay; type: cell-based
Summary of the method: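 Jurkat cells in RPMI-1640 with 10% FBS and P/S, 50×10^3 cells/well, exposed in triplicate to serial dilutions from 1 mg/mL (DMSO/medium) for 48 h at 37 °C, 5% CO2. MTT (5 mg/ml) then added for 3 h. Formazan dissolved in 0.4 N HCl–isopropanol, absorbance read at 570 nm. IC50 from curve fitting; viability at 1 mg/mL used where IC50 could not be reached.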

Jurkat [7] = experiment: Immunosuppression-mediated antiproliferative activity against human Jurkat T cells assessed as inhibition of cell growth incubated for 48 hrs by VPD450 staining based flow cytometry; type: functional; summary of the method: as §2
PBMC = experiment: Immunosuppression-mediated antiproliferative activity against anti-CD3/anti-CD28-stimulated human PBMC cells assessed as inhibition of cell growth incubated for 72 hrs in presence of GMP by VPD450 staining based flow cytometry; type: functional
Summary of the method: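 VPD450-stained PBMC, 50×10^3 cells/well, anti-CD3/anti-CD28 stimulation, serial compound dilutions plus GMP at 50 μM in the well. Incubated 72 h at 37 °C, 5% CO2, in triplicate. Proliferation read by flow cytometry as dye dilution and expressed relative to controls.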

[8] = Stability in human Jurkat T cells assessed as compound remaining at EC50 concentration after 5 days by HPLC-MS analysis; type: ADME, cell-based; conditions: time 5 day, read-out: Stabilty; summary of the method: as §1
[9] = Selectivity index, ratio of IC50 for cytotoxicity against human Jurkat T cells by MTT assay to EC50 for antiproliferative activity against human Jurkat T cells by VPD450 staining based flow cytometry
Summary of the method: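 Jurkat IC50 from the 48 h MTT assay (50×10^3 cells/well, triplicate) divided by Jurkat EC50. […] Cells treated 48 h with serial dilutions, then dye dilution read by flow cytometry and fitted.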

Jurkat [10] = experiment: Immunosuppression-mediated cytotoxicity against human Jurkat T cells assessed as reduction in cell viability at 1 mg/ml incubated for 48 hrs by MTT assay relative to control; type: cell-based
Summary of the method: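 Jurkat cells (RPMI-1640, 10% FBS) plated at 50×10^3 cells/well and exposed to 1 mg/mL compound (1 mg in 20 μL DMSO, made up to 1 mL with medium). 48 h at 37 °C, 5% CO2, in triplicate. MTT (5 mg/mL stock) for 3 h, acidified isopropanol, A570. Viability calculated at that concentration.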

[11] = Immunosuppression-mediated cytotoxicity against anti-CD3/anti-CD28-stimulated human PBMC cells assessed as reduction in cell viability at 1 mg/ml incubated for 72 hrs by MTT assay relative to control; type: cell-based
Summary of the method: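 Anti-CD3/anti-CD28-stimulated PBMC, 50×10^3 cells/well, exposed to compound at the highest concentration, 1 mg/mL, for 72 h at 37 °C, 5% CO2, in triplicate. MTT for 3 h, acidified isopropanol, A570. Viability calculated at that concentration; three donors averaged.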

Structure (SMILES): COC(=O)[C@H](CCCNC(=N)N[N+](=O)[O-])NC(=O)[C@@H]1CCCN1C(=O)[C@H](CCCCNC(=O)[C@H](C)N)NC(=O)[C@@H](NC(=O)CC/C(C)=C/Cc1c(O)c2c(c(C)c1OC)COC2=O)[C@@H](C)O (Mycophenolyl-TK(Ala)P[Arg(NO2)]-OMe)
- IC50 [1]: 560 µM
- remaining at 72 h [2]: 50%
- EC50 [3]: 259 µM
- Activity (Jurkat [4]): 55.31%
- Ratio IC50/EC50 [5]: 2.2
- IC50 (Jurkat [6]): 1000 µM

Structure (SMILES): COC(=O)[C@@H](NC(=O)CC/C(C)=C/Cc1c(O)c2c(c(C)c1OC)COC2=O)[C@@H](C)O
- EC50 (Jurkat [7]): 10 µM
- IC50 [1]: 57 µM
- Activity (PBMC): inactive
- EC50 [3]: 10 µM
- remaining at 120 h [8]: > 40%
- Ratio IC50/EC50 [9]: 1.8
- Ratio IC50/EC50 [5]: 5.7
- IC50 (Jurkat [6]): 17 µM

Structure (SMILES): COC(=O)[C@H](CCCNC(=N)N[N+](=O)[O-])NC(=O)[C@@H]1CCCN1C(=O)[C@H](CCCCNC(=O)[C@@H](N)C(C)C)NC(=O)[C@@H](NC(=O)CC/C(C)=C/Cc1c(O)c2c(c(C)c1OC)COC2=O)[C@@H](C)O (Mycophenolyl-TK(Val)P[Arg(NO2)]-OMe)
- Activity (PBMC): inactive
- EC50 [3]: 432 µM
- Activity (Jurkat [10]): 66.56%
- Activity (Jurkat [4]): 55.1%
- Activity [11]: 56.81%

Structure (SMILES): COC(=O)[C@@H](NC(=O)[C@H](CCCCN)NC(=O)[C@@H]1CCCN1C(=O)[C@H](CCCNC(=N)N[N+](=O)[O-])NC(=O)CC/C(C)=C/Cc1c(O)c2c(c(C)c1OC)COC2=O)[C@@H](C)O (Mycophenolyl-[Arg(NO2)]PKT-OMe)
- EC50 (Jurkat [7]): 664 µM
- IC50 [1]: 634 µM
- remaining at 72 h [2]: 50%
- Activity (PBMC): inactive
- EC50 [3]: 35.4 µM
- Ratio IC50/EC50 [9]: 1.5
- Ratio IC50/EC50 [5]: 18
- IC50 (Jurkat [6]): 971 µM

Structure (SMILES): COC(=O)[C@@H](NC(=O)[C@H](CCCCNC(=O)[C@@H](N)CC(C)C)NC(=O)[C@@H]1CCCN1C(=O)[C@H](CCCNC(=N)N[N+](=O)[O-])NC(=O)CC/C(C)=C/Cc1c(O)c2c(c(C)c1OC)COC2=O)[C@@H](C)O (Mycophenolyl-[Arg(NO2)]PK(Leu)T-OMe)
- IC50 [1]: 519 µM
- EC50 [3]: 161 µM
- Activity (Jurkat [10]): 61.34%
- Activity (Jurkat [4]): 63.04%
- Ratio IC50/EC50 [5]: 3.2

Structure (SMILES): COC(=O)[C@H](CCCNC(=N)N[N+](=O)[O-])NC(=O)[C@@H]1CCCN1C(=O)[C@H](CCCCN)NC(=O)[C@@H](NC(=O)CC/C(C)=C/Cc1c(O)c2c(c(C)c1OC)COC2=O)[C@@H](C)O (Mycophenolyl-TKP[Arg(NO2)]-OMe)
- EC50 [3]: 130 µM
- Activity (Jurkat [10]): 85.82%
- Activity (Jurkat [4]): 60.78%
- Activity [11]: 99.09%
